Measurements published in paper PMC2791411 (Biochemistry, 2009).

Key:
[1] = biological target: T1, hDAO (human diamine oxidase) (Homo sapiens, UniProt P19801); test: Inhibition of hDAO putrescine oxidation; format: biochemical; conditions: for Mode of Inhibition: hDAO, putrescine oxidation, global nonlinear regression
T1 sequence (P19801 20-751): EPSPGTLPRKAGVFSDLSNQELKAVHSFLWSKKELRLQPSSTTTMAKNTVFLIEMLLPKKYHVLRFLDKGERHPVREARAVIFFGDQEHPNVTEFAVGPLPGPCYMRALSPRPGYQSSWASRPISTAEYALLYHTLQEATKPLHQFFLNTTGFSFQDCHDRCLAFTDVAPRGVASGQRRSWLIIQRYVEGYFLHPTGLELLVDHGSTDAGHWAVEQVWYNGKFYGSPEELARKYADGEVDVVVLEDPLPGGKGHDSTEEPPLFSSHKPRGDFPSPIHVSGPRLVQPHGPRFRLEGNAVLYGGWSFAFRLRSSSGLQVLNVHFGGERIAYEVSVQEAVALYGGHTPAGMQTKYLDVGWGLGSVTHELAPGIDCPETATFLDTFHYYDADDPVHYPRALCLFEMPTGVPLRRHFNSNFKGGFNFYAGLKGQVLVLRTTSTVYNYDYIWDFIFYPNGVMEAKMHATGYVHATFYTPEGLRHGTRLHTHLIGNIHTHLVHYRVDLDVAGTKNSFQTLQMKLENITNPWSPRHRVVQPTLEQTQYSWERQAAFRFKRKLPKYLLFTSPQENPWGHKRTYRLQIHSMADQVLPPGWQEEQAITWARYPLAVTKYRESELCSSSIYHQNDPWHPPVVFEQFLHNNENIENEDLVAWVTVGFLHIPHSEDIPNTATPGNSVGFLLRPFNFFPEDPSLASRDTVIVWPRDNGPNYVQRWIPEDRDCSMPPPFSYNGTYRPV

hVAP-1 = biological target: T2, hVAP-1 (Homo sapiens, UniProt Q16853); test: Inhibition of hVAP-1 amine oxidase activity; format: biochemical; conditions: for Mode of Inhibition: hVAP-1
T2 sequence (Q16853 1-763): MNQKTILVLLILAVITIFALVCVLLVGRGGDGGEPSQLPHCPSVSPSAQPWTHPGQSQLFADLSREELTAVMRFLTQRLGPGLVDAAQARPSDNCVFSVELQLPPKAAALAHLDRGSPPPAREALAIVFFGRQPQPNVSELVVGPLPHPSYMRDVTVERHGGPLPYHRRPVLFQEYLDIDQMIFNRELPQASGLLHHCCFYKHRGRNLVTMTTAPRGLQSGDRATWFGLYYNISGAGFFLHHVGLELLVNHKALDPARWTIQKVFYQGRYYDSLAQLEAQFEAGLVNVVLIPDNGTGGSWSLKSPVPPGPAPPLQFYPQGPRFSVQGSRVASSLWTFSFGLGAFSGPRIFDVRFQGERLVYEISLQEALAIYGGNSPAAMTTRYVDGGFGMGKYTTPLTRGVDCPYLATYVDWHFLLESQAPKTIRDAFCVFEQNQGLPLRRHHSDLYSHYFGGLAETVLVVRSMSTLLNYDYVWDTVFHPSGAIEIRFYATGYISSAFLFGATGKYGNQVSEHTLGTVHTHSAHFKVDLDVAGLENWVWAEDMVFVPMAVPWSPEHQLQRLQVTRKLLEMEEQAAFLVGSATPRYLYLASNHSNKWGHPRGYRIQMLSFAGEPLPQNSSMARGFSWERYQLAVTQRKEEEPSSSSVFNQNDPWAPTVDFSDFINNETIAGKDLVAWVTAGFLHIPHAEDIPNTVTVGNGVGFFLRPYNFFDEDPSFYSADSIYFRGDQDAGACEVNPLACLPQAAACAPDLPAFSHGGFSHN
Method in brief: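 Purified human VAP-1 was supplied as a gift. Activity was followed as benzaldehyde production at 250 nm over 5 min (ε 12,800 M⁻¹cm⁻¹) in 100 mM potassium phosphate, pH 7.2, at 37 °C, with and without test compound. Ki and mode came from global nonlinear regression, choosing the best-fitting competitive, uncompetitive, noncompetitive or mixed model.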

[2] = patients, intravenous treatment; ref [59], [73], [79]–[81]; cited from earlier work
[3] = AIDS patients under pentamidine treatment; ref [72]–[78]; cited from earlier work

Row | Structure (SMILES) | inhibition of hDAO, in words [1] | Mode of Inhibition [1] | Ki [1] [µM] | further results
1 | N=C(N)c1ccc(N=NNc2ccc(C(=N)N)cc2)cc1 [Berenil, 1,3-bis(4’-amidinophenyl)triazene] | very potent inhibitors | Mixed |  | Mode of Inhibition ([1]; listed as berenil): mixed type/partial competitive inhibition
2 | CN/C(=N/CCSCc1nc[nH]c1C)NC#N [Cimetidine] |  | Mixed | 90 ± 14 | 
3 | Clc1cccc(Cl)c1N=C1NCCN1 [Clonidine] | weak inhibitor | Mixed | 100 ± 8 | 
4 | NNC(=O)c1ccncc1 [Isoniazid] |  | purely noncompetitive | 970 ± 50 | 
5 | N=C(N)c1ccc(OCCCCCOc2ccc(C(=N)N)cc2)cc1 [Pentamidine, 1,5-bis(4-amidinophenoxy)pentane] | very potent inhibitors | mixed type/partial competitive inhibition |  | Ki (hVAP-1): 1.1 ± 0.04 µM; Mode of Inhibition (hVAP-1): Noncompetitive; Mode of Inhibition (hVAP-1; listed as pentamidine): purely noncompetitive; Plasma concentration, lower end of range [2]: 25 ng/mL; Plasma concentration, lower end of range (molar) [2]: 43 nM; Plasma concentration, upper end of range [2]: 1.4 g/mL; Plasma concentration, upper end of range (molar) [2]: 2300 nM; AIDS patients with adverse side effects [3]: at least 70%
6 | NCCCCN [putrescine, 1,4-diaminobutane] |  |  | 2270 ± 140 | 
